Compounds with a hit are over-represented: about 6.6% of the library has one in this group of screens.
Ecoli WT expand: E. coli BW25113 growth inhibition, expanded screen | actives 0.15% (n = 98,000) | OD600 absorbance | AID 710 | growth inhibition, % at 100 µM;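 active means growth inhibition above about 50% at one test dose, limit read from the data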;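 further: growth measured after 20 h incubation at 37 °C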
tolC growth inh: growth inhibitors of E. coli BW25113 tolC mutant; OD615; actives 2.2% (n = 65,000); growth inhibition, % at 10 µM (by protocol);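 active means growth inhibition at or above a cutoff equal to the mean over every tested compound plus 3 SD, cut at about 60% in these data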;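 further: growth measured after 20 h incubation at 37 °C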
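signal = optical density read at 615 nm | test system = E. coli ΔtolC::kan strain BW25113 | timing = 20 h compound exposure of bacteria at 37 °C | buffer or medium = LB medium plus 50 µg/mL kanamycin | compound dosing = 10 µM final, single dose | evaluation = % inhibition of E. coli growth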
PostGolgi yeast: growth inhibition of a yeast mutant, post-Golgi transport screen; post-Golgi transport phenotypic cell assay; inhibition, % at 10 µM; actives 0.9% (n = 98,000);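 further: yeast cells grown in 1536-well plates; yeast grown about 18 h at 30C before absorbance read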
HER2 expr 66K: lowers expression of human Her2 kinase; SKBR-3 HER2 protein level, AlphaScreen, 18-24 h; active compounds read low; HER2 level % of control, % at 10 µM; actives 0.69% (n = 65,000);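 active means HER2 level under 5% of the carrier-only control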;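 further: 100% = DMSO carrier and 0% = 500 nM PU-H71 HSP90 inhibitor; lower value means stronger loss of Her2 protein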
PostGolgi ctrl: yeast control strain growth, post-Golgi counter-screen | actives 5% (n = 98,000) | efflux-deficient yeast background strain, growth absorbance A615, 16 h | inhibition, % at 10 µM
* marks the source's active call; other numbers are inactive results; x = no result given. Unless noted, no stated cut-off is given here; in the data, active means inhibition above about 30%; inactive means the rest.

SMILES	Ecoli WT expand	tolC growth inh	PostGolgi yeast	HER2 expr 66K	PostGolgi ctrl
O=S(=O)(Nc1ccc(Cc2ccncc2)cc1)c1ccc(Cl)c(Cl)c1	4	x	107*	x	96*
COC(=O)c1ccccc1NC(=O)c1sc(N)nc1C	5	9	13	77	0
CCc1ccc2c(Cl)c(C(=O)N/N=C/c3c[nH]c4ccccc34)sc2c1	-7	x	1	x	42*
Cc1oc(-c2ccccc2)cc1C(=O)Nc1cccc(C(=O)O)c1	2	30	-1	58	2
COc1cc2c(C(=O)N3CCN(c4ccccc4)CC3)c(C)oc2cc1Br	-13	10	0	59	35*
O=S(=O)(Nc1ccc(-c2nc3cccnc3s2)cc1)c1cccs1	-4	18	4	100	-3
CCCn1nnnc1SCC(=O)N(C(C)C)C(C)C	3	-15	-1	83	-3
CC12CC(NC(=O)N1Cc1ccccc1)c1ccccc1O2 (configuration not stated)	5	-2	-1	107	2
CCOC(=O)NCc1ccc(Cl)c(Cl)c1	15	14	4	94	36*
c1ccc(-c2nnc3sc(Cc4cccs4)nn23)cc1	-12	21	3	49	30*
Cc1ccc(NC(=O)Cc2nnc(SCC(=O)c3ccc(Br)cc3)n2C)cc1	-4	x	-1	x	4
C=CCn1c(SCc2ccccc2C#N)nnc1-c1cc(Br)ccc1O	-8	38	-8	100	52*
CCOC(=O)N1CCN(C(=O)Cc2ccc(Cl)cc2)CC1	-4	2	5	93	5
Cc1cccc(OCCCCc2c(C)n[nH]c2C)c1C	10	100*	8	95	38*
O=C(Nc1ccccc1)N1CCCC(c2nc(-c3ccc(F)cc3)no2)C1 (configuration not stated)	-14	x	-4	x	23
CC(C)(C)c1ccc(-c2nnc(SCCC#N)n2C2CCCC2)cc1	-10	61*	0	85	48*
CCOC(=O)Cc1c(C)nc2c(-c3ccc(OC)cc3)c(C)nn2c1C	-11	x	-12	x	9
O=c1[nH]c(SCc2ccccc2Cl)nc2c1CCC2	-7	15	-3	68	12
CCOc1cc(C(=O)CSc2nnc(CNc3ccc(Cl)cc3)o2)ccc1NC(=O)CC	0	0	-7	-22*	-4
CN(C)CCCN1C(=O)C(=O)/C(=C(/O)c2ccc3c(c2)OCO3)C1c1cccnc1 (configuration not stated)	x	1	x	94	x
Cc1ccc2c(c1)cc(CN(Cc1ccco1)S(=O)(=O)c1ccccc1)c1nnnn12	-4	15	-3	63	45*
Cn1c(CSc2nc3ccccc3s2)n[nH]c1=S	17	29	-7	84	4
O=C(N/N=C/c1ccc(O)cc1)c1ccc(COc2cc(Cl)ccc2Cl)o1	9	x	-11	x	1
Cc1cc(C)cc(N2CC34C=CC(O3)C(C(=O)OCC(=O)NCc3ccco3)C4C2=O)c1 (configuration not stated)	-10	-6	-2	102	14
Cc1nc(SCC(=O)N2CCCc3ccccc32)c2oc3ccccc3c2n1	-2	29	-2	81	41*
SMILES	Ecoli WT expand	tolC growth inh	PostGolgi yeast	HER2 expr 66K	PostGolgi ctrl
CCOC(=O)C1=C(C)C(c2ccccc2OC)NC(=S)N1 (configuration not stated)	-3	x	-3	x	2
COc1cccc(-c2cc(C(=O)N3CCCc4ccccc43)no2)c1	-9	55	1	71	35*
O=C(CSc1ncnc2sc3c(c12)CCCCC3)NCc1ccco1	3	11	-4	59	20
Cc1c(C#N)c2ccccc2n1CCOc1ccccc1F	-8	20	3	106	67*
CCOC(=O)c1cnc2scnn2c1=O	1	-12	6	116	37*
O=c1nc(-c2ccccc2)cc(-c2ccccc2)[nH]1	2	-21	5	84	-4
O=C(CSc1nnc2c(n1)[nH]c1ccccc12)Nc1ccc2c(c1)OCO2	-15	x	7	x	4
CCNC(=O)c1ccc(-n2nc(C(F)(F)F)c3c2CCCC3)cc1	3	x	-1	x	9
COc1ccc(-c2nnc(SCc3nc4ccccc4s3)n2C(C)C)cc1	-5	x	1	x	30*
CCOC(=O)CSc1cc(CS(=O)c2ccc(Cl)cc2)nc(-c2ccccc2)n1 (configuration not stated)	-11	x	20	x	32*
Nc1nc(CN2CCN(c3ccccc3)CC2)nc(N2CCCc3ccccc32)n1	6	17	13	146	5
O=C(CSc1n[nH]c(-c2ccccc2)n1)c1ccccc1	3	31	-7	65	8
CC(C)c1nnc(NC(=O)c2sc3ccccc3c2Cl)s1	10	x	12	x	34*
O=C(N/N=C1/CCCc2ccccc21)C(c1ccccc1)c1ccccc1	-11	x	3	x	13
CN1CCN(C(=O)c2cc(Cl)ccc2Cl)CC1	4	-6	0	x	31*
Cc1ccc(N(CN2CCCC2=O)C(=O)c2ccc(OC(C)C)cc2)cc1	-12	6	-1	95	32*
CCc1nc(NCCCCCO)c2nnn(Cc3ccccc3F)c2n1	4	x	-2	x	3
COc1cc(N2C(=O)NC3CC2(C)Oc2ccc(Br)cc23)cc(OC)c1OC (configuration not stated)	x	-6	x	127	x
Cn1c(NC(=O)c2ccccc2NC(=O)C(C)(C)C)nc2ccccc21	-1	99*	3	102	12
O/N=C/c1cc(Br)cc(Br)c1OCc1ccccc1	0	x	3	x	58*
COc1ccc(-c2cn3c(C)c(C(=O)N4CCN(c5ccccc5F)CC4)sc3n2)cc1	x	23	x	92	x
Cn1c2ccc(F)cc2c2ncn(Cc3ccco3)c(=O)c21	5	x	2	x	8
O=C(NCc1ccncc1)c1nnc(Cc2c(F)cccc2Cl)o1	0	0	3	114	31*
COc1ccc(C2CC(c3ccccc3)=NN2C(=O)c2cccs2)cc1 (configuration not stated)	1	x	-16	x	67*
COC(=O)c1cnn(-c2nc3c(C)cccc3s2)c1C	-5	x	13	x	7
SMILES	Ecoli WT expand	tolC growth inh	PostGolgi yeast	HER2 expr 66K	PostGolgi ctrl
c1ccc(CN2c3ccccc3-c3nc4ccccc4n3C2c2ccccn2)cc1 (configuration not stated)	-19	x	9	x	43*
CSc1ccc(CNc2ccc(C)cc2)cc1	5	x	0	x	-1
CCOC(=O)c1nn(-c2ccccc2)c(C#N)c1NC(=O)c1nn(CC)cc1Br	-10	11	19	119	44*
COc1cc(NC(=O)c2cnn3c(C)cc(C)nc23)c(OC)cc1Cl	-5	20	0	x	41*
Cc1nn(-c2ccccc2)c2c1C(=O)N(Cc1ccccc1)C(=O)C(C)(C)C2	0	x	3	x	24
Cc1ccc(N2C(=O)CC(Sc3nc4ccccc4o3)C2=O)cc1Cl (configuration not stated)	3	x	-3	x	39*
CCc1cccc(CC)c1NC(=O)CSc1nc2ccc(N3C(=O)C4C5C=CC(C5)C4C3=O)cc2s1 (configuration not stated)	-13	x	-12	x	30*

Assay outcomes from PubChem BioAssay.
